Published values of several laboratories.
Each line is one published result; the experiments were not run side by side.
Target: Muscle, skeletal receptor tyrosine-protein kinase (MUSK, Homo sapiens, UniProt O15146)
Sequence (O15146 24-869, as in one of the studies): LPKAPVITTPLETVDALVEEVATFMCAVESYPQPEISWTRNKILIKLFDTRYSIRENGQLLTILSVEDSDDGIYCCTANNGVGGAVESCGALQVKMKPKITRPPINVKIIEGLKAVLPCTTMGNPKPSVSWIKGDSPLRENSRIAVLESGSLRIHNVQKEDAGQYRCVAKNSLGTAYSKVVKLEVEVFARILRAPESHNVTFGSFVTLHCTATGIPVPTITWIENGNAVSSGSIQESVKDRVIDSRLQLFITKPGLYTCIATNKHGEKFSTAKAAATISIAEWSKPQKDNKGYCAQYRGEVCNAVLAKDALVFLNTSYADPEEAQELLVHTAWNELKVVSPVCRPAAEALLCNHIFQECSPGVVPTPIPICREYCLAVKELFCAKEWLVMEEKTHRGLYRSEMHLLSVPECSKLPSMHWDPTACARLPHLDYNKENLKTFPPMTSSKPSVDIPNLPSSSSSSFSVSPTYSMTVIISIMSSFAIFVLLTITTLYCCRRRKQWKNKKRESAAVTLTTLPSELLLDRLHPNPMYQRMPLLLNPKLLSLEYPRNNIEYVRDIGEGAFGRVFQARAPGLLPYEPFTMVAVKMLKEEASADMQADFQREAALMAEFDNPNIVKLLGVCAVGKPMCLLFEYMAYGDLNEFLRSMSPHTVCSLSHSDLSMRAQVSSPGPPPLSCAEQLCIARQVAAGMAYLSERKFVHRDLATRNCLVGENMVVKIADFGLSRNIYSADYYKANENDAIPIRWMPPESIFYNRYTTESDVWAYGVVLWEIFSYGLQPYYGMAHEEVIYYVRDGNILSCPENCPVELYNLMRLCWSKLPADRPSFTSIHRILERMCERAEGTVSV

Compound	test	setting	measurement	value
CNC(=O)c1cc2c(Oc3ccc(NC(=O)C4(C(=O)Nc5ccc(F)cc5)CC4)cc3)ccnc2cc1OC	enzyme activity, inhibitor, radiometric	1 µM	inhibition	70%
O=C(O)[C@@H]1[C@@H](Cn2nnc3ccccc3c2=O)CC[C@H]1C(=O)c1ccc(OCCC2CCOCC2)cc1	cell-free assay, competition with immobilised ligand	1 µM	remaining binding	100%
CCN(CC)CCNC(=O)c1c(C)[nH]c(/C=C2\C(=O)Nc3ccc(F)cc32)c1C	enzyme activity, inhibitor	10 µM	inhibition	90%
c1ccc(N2CCN(Cc3nc4ccccc4[nH]3)CC2)nc1	binding, competition with immobilised ligand	1 µM	remaining binding	100%
COc1cc2ncnc(Nc3ccc(Oc4ccccc4)c(C)c3C)c2cc1OC	enzyme activity, inhibitor	1 µM	inhibition	-2%
Cc1sc(C(=O)NC2COC2)cc1-n1cc(NC(=O)Nc2c(F)cccc2Cl)cn1	enzyme activity, inhibitor	10 µM	remaining activity	103%
Cc1ccc(C(=O)NCc2ccsc2)cc1C#Cc1cn(C(C)C)c2ncnc(N)c12	enzyme activity, inhibitor	1 µM	activity vs control	73%
O=C(NC[C@@H]1[C@H]2CN(C(=O)OCc3cc(C(F)(F)F)cc(C(F)(F)F)c3)C[C@@H]12)c1ccc2[nH]nnc2c1	cell-free assay, competition with immobilised ligand	1 µM	remaining binding	77%
O=C(Nc1cnn(-c2csc(C(=O)NC3COC3)c2)c1)Nc1c(F)cccc1Cl	enzyme activity, inhibitor	5 µM	remaining activity	86.8%
Cc1ccc(NC(=O)c2ccc(C)c(C(F)(F)F)c2)cc1C#Cc1nn(C2CCC(O)CC2)c2ncnc(N)c12 (stereo not shown)	cell-free assay	10 µM	remaining signal	70%
CC/C(=N\NC(=O)NCc1cccc(O)c1)c1ccc(O)c(C)c1O	enzyme activity, inhibitor	0.1 µM	inhibition	-3.4%
CNC(=O)c1cc(Oc2ccc(NC(=O)Nc3ccc(Cl)c(C(F)(F)F)c3)cc2)ccn1	enzyme activity, inhibitor	0.3 µM	inhibition	77%
CC(=O)N1CCC(c2ccc(C(=O)NC(=N)N)cc2C(F)(F)F)CC1	cell-free assay, competition with immobilised ligand	1 µM	remaining binding	100%
Cc1ccc(Nc2nccc(N(C)c3ccc4c(C)n(C)nc4c3)n2)cc1S(N)(=O)=O	enzyme activity, inhibitor	0.3 µM	inhibition	75%
CN(C)C(=O)Cn1cc(-c2nc(C3(c4ccc(-c5cnc(N)nc5)cc4)CC3)no2)cn1	cell-free assay, competition with immobilised ligand	1 µM	remaining binding	100%
Oc1cccc(-c2nc(N3CCOCC3)c3oc4ncccc4c3n2)c1	cell-free assay	0.5 µM	remaining signal	87.8%
COc1cc(C)c(Sc2cnc(NC(=O)c3ccc(N4CCN(CCCCCCCNC(=O)COc5cccc6c5C(=O)N(C5CCC(=O)NC5=O)C6=O)CC4)cc3)s2)cc1C(=O)N1CCN(C(C)=O)CC1 (stereo not shown)	cell-free assay	1 µM	inhibition	> 90%
Nc1ncnc2occ(-c3ccc(NC(=O)Nc4cc(C(F)(F)F)ccc4F)cc3)c12	cell-free assay, inhibitor	20 µM	remaining signal	0%
O=C(NCCCC1CCCCC1)c1ccc(CNC(=O)c2cnn(-c3ccccc3)c2C(F)(F)F)cc1	cell-free assay, competition with immobilised ligand	0.1 µM	remaining binding	100%
CCCOc1ccc(OC)c(F)c1C(=O)c1ccc(C(=O)N[C@@H]2CNC[C@H]2NC(=O)c2ccc3[nH]ncc3c2)cc1	enzyme activity, inhibitor	10 µM	remaining activity	-1%
O=C(Nc1cccnn1)N1CC(C/C=C/c2cncc(Oc3ccc(C(F)(F)F)cn3)n2)C1	cell-free assay, competition with immobilised ligand	1 µM	remaining binding	97%
COc1cc2c(N3CCN(C(=O)Nc4ccc(OC(C)C)cc4)CC3)ncnc2cc1OCCCN1CCCCC1	cell-free assay	0.5 µM	remaining signal	99.6%
CC(C)(C)c1nc2c(s1)c1nc(N)ncc1c1ccc(NS(=O)(=O)c3c(F)cccc3F)c(F)c12	enzyme activity, inhibitor, radiometric	1 µM	remaining activity	80%
O=C1NC(=O)c2cc(Nc3ccc(F)cc3)c(Nc3ccc(F)cc3)cc21	cell-free assay	0.5 µM	remaining signal	90.2%
CCCS(=O)(=O)Nc1ccc(F)c(C(=O)c2c[nH]c3ncc(-c4ccc(Cl)cc4)cc23)c1F	enzyme activity, inhibitor	1 µM	inhibition	< 10%
